Data taken from ChEMBL document CHEMBL4177531, “Cytotoxic Naphthoquinone and Azaanthraquinone Derivatives from an Endophytic Fusarium solani” (J Nat Prod, 2017).

Tests used:
HeLa = experiment: Cytotoxicity against human HeLa cells assessed as reduction in cell viability incubated for 96 hrs by MTT assay; format: functional, cell-based
Method in brief: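 HeLa monolayers kept in DMEM with 10% v/v FBS and 2 mM L-glutamine at 37 °C under humidified 5% CO2. Cells were seeded at 5000–20 000 per well and preincubated 24 h. Compound was added in triplicate, with doxorubicin as positive control. After 96 h continuous exposure, viability was read by MTT absorbance at 570 nm. IC50 came from dose–response analysis.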

NCI-H1975 = experiment: Cytotoxicity against human NCI-H1975 cells assessed as reduction in cell viability incubated for 96 hrs by MTT assay; format: functional, cell-based; conditions: NCI-H1975, 96 h
Method in brief: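 NSCLC NCI H1975 cells were maintained in RPMI 1640 with 10% v/v FBS and 1% penicillin–streptomycin at 37 °C, humidified 5% CO2. Cells were seeded at 5000–20 000 per well, given 24 h, then dosed in triplicate for 96 h with doxorubicin as positive control. Viability was measured by MTT at 570 nm, and IC50 was obtained from dose–response curves.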

WI-38 = experiment: Cytotoxicity against human WI38 cells assessed as reduction in cell viability incubated for 96 hrs by MTT assay; format: cell-based; conditions: WI-38, 96 h
Method in brief: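 WI 38 cells were grown in DMEM with 2 mM L-glutamine, 1× nonessential amino acids, 1% penicillin–streptomycin and 15% FBS at 37 °C, 5% CO2. Cells were plated at 5000–20 000 per well, then 24 h later dosed in triplicate and exposed continuously for 96 h. Read-out was MTT absorbance at 570 nm, with IC50 from dose–response analysis.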

MIA PaCa-2 = experiment: Cytotoxicity against human MIAPaCa2 cells assessed as reduction in cell viability incubated for 96 hrs by MTT assay; format: functional, cell-based; conditions: MIA PaCa-2, 96 h
Method in brief: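 Pancreatic adenocarcinoma MIA PaCa2 cells were cultured in DMEM plus 2 mM L-glutamine and 10% FBS at 37 °C, 5% CO2. Cells were seeded at 5000–20 000 per well and rested 24 h, then dosed in triplicate for 96 h continuous exposure, with doxorubicin as positive control. Read-out was MTT absorbance at 570 nm; IC50 was derived by dose–response analysis.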

MDA-MB-231 = experiment: Cytotoxicity against human MDA-MB-231 cells assessed as reduction in cell viability incubated for 96 hrs by MTT assay; format: functional, cell-based; conditions: MDA-MB-231, 96 h
Method in brief: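 Triple-negative breast line MDA MB231 was grown as monolayer at 37 °C under humidified 5% CO2 and plated at 5000–20 000 cells/well depending on line. After 24 h, compound was added in triplicate, with doxorubicin as positive control. Cells were exposed continuously for 96 h, then MTT colorimetry read at 570 nm. IC50 came from dose–response fitting.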

Row | Structure (SMILES) | IC50 (HeLa) | IC50 (NCI-H1975) | IC50 (WI-38) | IC50 (MIA PaCa-2) | IC50 (MDA-MB-231)
1 | COc1cc(O)c2c(c1)C(=O)C1=C(COC(C)(O)C1)C2=O (stereo not given) | 10300 nM | 27700 nM | 54300 nM | 20500 nM | 30700 nM
2 | COc1cc(O)cc2c1C(=O)c1cnc(C)cc1C2=O | 960 nM | 610 nM | 5840 nM | 980 nM | 1510 nM
3 | COc1c(O)cc(O)c2c1C(=O)c1cc(C)ncc1C2=O | 710 nM | 340 nM | 6420 nM | 640 nM | 730 nM
4 | COc1cccc2c1C(=O)c1c(O)c3c(c(O)c1C2=O)C[C@@](O)(C(=O)CO)C[C@@H]3O[C@H]1C[C@H](N)[C@H](O)[C@H](C)O1 [DOXORUBICIN] | 50 nM | 30 nM | 350 nM | 40 nM | 70 nM
